In ChEMBL document CHEMBL1136016, “Synthesis, biological activity, and molecular modeling investigation of new pyrazolo[4,3-e]-1,2,4-triazolo[1,5-c]pyrimidine derivatives as human A(3) adenosine receptor antagonists” (J Med Chem, 2002):
Each block holds one compound with its values, some of them ahead of it.

Columns and labels:
Adenosine receptor A2a [1] = target: T1, Adenosine receptor A2a (Homo sapiens, UniProt P29274); experiment: Displacement of [3H]SCH-58261 from human Adenosine A2A receptor expressed in HEK293 cells; range 51-55; assay type: cell-based
T1 sequence (P29274 whole entry): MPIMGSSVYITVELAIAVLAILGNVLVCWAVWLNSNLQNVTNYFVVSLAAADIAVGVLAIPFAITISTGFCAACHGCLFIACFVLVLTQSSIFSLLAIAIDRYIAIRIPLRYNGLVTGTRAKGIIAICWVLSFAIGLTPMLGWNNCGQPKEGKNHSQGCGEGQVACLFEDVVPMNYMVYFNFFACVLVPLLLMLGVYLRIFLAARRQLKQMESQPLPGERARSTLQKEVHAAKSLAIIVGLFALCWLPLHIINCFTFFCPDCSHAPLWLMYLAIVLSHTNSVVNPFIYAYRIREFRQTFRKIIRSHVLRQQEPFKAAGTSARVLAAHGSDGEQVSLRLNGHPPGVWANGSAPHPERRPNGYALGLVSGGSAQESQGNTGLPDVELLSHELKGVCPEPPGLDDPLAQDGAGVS

Adenosine receptor A1 [2] = target: T2, Adenosine receptor A1 (Homo sapiens, UniProt P30542); experiment: Displacement of [3H]DPCPX from human Adenosine A1 receptor expressed in CHO cells; range 346-586; assay type: cell-based
T2 sequence (P30542 whole entry): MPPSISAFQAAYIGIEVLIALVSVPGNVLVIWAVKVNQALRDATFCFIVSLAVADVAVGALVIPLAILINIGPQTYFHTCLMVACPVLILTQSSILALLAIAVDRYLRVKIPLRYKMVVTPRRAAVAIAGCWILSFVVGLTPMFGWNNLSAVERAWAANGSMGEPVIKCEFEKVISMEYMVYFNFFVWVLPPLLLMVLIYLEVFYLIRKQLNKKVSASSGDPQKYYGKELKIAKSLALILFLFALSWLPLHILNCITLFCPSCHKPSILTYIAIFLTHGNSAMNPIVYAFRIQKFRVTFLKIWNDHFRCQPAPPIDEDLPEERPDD
Method in brief: (§1)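 Human recombinant A1 receptor in CHO cell membranes, resuspended in 50 mM Tris HCl pH 7.4. Displacement run 120 min at 25 °C with 1 nM [3H]DPCPX, 50 µg protein per assay, and at least six to eight test concentrations. Nonspecific binding defined with CHA. Bound and free separated on glass-fiber filters; filter radioactivity counted. n = 3-6.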

Adenosine receptor A2b [3] = target: T3, Adenosine receptor A2b (Homo sapiens, UniProt P29275); experiment: Displacement of [3H]DPCPX from human Adenosine A2B receptor expressed in HEK293 cells; range 178-310; assay type: cell-based
T3 sequence (P29275 whole entry): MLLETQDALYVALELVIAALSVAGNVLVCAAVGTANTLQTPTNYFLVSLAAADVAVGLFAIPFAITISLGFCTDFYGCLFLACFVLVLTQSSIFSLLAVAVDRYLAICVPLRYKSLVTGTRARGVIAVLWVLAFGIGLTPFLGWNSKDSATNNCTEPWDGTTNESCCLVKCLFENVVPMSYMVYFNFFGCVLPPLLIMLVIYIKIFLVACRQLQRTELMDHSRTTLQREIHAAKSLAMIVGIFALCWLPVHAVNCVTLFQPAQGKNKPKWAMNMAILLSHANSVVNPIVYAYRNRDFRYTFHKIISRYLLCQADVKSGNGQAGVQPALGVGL
Method in brief: (§2)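 HEK-293 membranes expressing the human receptor were incubated 60 min at 25 °C. Six to eight test concentrations were used. Nonspecific binding was set with NECA. n = 3-6.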

[4] = target: Adenosine receptors; A2b & A3 (Homo sapiens) (UniProt P29275+P0DMS8); experiment: Selectivity ratio (h2B/hA3); assay type: protein assay
[5] = target: Adenosine receptors; A1 & A3 (Homo sapiens) (UniProt P30542+P0DMS8); experiment: Selectivity ratio (hA1/hA3); assay type: protein assay
Adenosine receptor A3 [6] = target: T4, Adenosine receptor A3 (Homo sapiens, UniProt P0DMS8); experiment: biochemical
T4 sequence (P0DMS8 whole entry): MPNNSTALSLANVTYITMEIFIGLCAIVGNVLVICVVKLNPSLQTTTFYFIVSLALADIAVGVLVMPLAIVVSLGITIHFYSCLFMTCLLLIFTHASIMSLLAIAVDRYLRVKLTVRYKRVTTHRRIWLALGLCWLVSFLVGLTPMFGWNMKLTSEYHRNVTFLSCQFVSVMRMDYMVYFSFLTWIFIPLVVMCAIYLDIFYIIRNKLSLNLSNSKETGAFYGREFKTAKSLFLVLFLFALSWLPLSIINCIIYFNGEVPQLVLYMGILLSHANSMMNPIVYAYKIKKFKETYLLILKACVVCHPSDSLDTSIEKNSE

Adenosine receptor A2b [7] = target: T3, Adenosine receptor A2b; experiment: Displacement of [3H]DPCPX from human Adenosine A2B receptor expressed in HEK293 cells; range 115-161; assay type: cell-based; method in brief: as §2
Adenosine receptor A1 [8] = target: T2, Adenosine receptor A1; experiment: Displacement of [3H]DPCPX from human Adenosine A1 receptor expressed in CHO cells; range 330-478; assay type: cell-based; method in brief: as §1
Adenosine receptor A2a [9] = target: T1, Adenosine receptor A2a; experiment: Displacement of [3H]SCH-58261 from human Adenosine A2A receptor expressed in HEK293 cells; range 24-48; assay type: cell-based
Adenosine receptor A3 [10] = target: T4, Adenosine receptor A3; experiment: biochemical; remark: listed apart in the source
Adenosine receptor A1 [11] = target: T2, Adenosine receptor A1; experiment: Displacement of [3H]DPCPX from human Adenosine A1 receptor expressed in CHO cells; assay type: cell-based; method in brief: as §1
Adenosine receptor A2b [12] = target: T3, Adenosine receptor A2b; experiment: Displacement of [3H]DPCPX binding at human Adenosine A2B receptor expressed in HEK293 cells; assay type: cell-based
Method in brief: (§3)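 Membranes from HEK-293 cells with human recombinant A2B receptor. Incubation 60 min at 25 °C in 50 mM Tris HCl, 10 mM MgCl2, 1 mM EDTA, 0.1 mM benzamidine, pH 7.4, with 2 IU/mL adenosine deaminase and 40 nM [3H]DPCPX. At least six to eight test concentrations. Nonspecific binding defined with NECA. n = 3-6.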

Adenosine receptor A3 [13] = target: T4, Adenosine receptor A3; experiment: biochemical; remark: listed apart in the source
Adenosine receptor A2a [14] = target: T1, Adenosine receptor A2a; experiment: Displacement of [3H]SCH-58261 from human Adenosine A2A receptor expressed in HEK293 cells; range 240-388; assay type: cell-based
Adenosine receptor A2b [15] = target: T3, Adenosine receptor A2b; experiment: Displacement of [3H]DPCPX from human Adenosine A2B receptor expressed in HEK293 cells; range 116-134; assay type: cell-based; method in brief: as §3
Adenosine receptor A2a [16] = target: T1, Adenosine receptor A2a; experiment: Displacement of [3H]SCH-58261 from human Adenosine A2A receptor expressed in HEK293 cells; range 71-111; assay type: cell-based
Adenosine receptor A3 [17] = target: T4, Adenosine receptor A3; experiment: biochemical; remark: listed apart in the source
Adenosine receptor A1 [18] = target: T2, Adenosine receptor A1; experiment: Displacement of [3H]DPCPX from human Adenosine A1 receptor expressed in CHO cells; range 156-258; assay type: cell-based
Adenosine receptor A2a [19] = target: T1, Adenosine receptor A2a; experiment: Displacement of [3H]SCH-58261 from human Adenosine A2A receptor expressed in HEK293 cells; range 40-96; assay type: cell-based
Adenosine receptor A3 [20] = target: T4, Adenosine receptor A3; experiment: Displacement of [3H]MRE3008-F20 from human Adenosine A3 receptor expressed in HEK cells; range 0.10-0.18; assay type: cell-based, HEK293
Adenosine receptor A2b [21] = target: T3, Adenosine receptor A2b; experiment: Displacement of [3H]-DPCPX from human Adenosine A2B receptor expressed in HEK293 cells; range 206-282; assay type: cell-based
Method in brief: (§4)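 Competition binding on membranes of HEK-293 cells carrying recombinant human A2B receptor. Incubation 60 min at 25 °C in 50 mM Tris HCl pH 7.4 with 10 mM MgCl2, 1 mM EDTA, 0.1 mM benzamidine and 2 IU/mL adenosine deaminase. Radioligand 40 nM [3H]DPCPX, at least six to eight test concentrations. NECA defined nonspecific binding. Bound ligand separated on glass-fibre filters and counted; n = 3-6.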

Adenosine receptor A2b [22] = target: T3, Adenosine receptor A2b; experiment: Displacement of [3H]DPCPX from human Adenosine A2B receptor expressed in HEK293 cells; range 65-94; assay type: cell-based; method in brief: as §4
Adenosine receptor A3 [23] = target: T4, Adenosine receptor A3; experiment: Displacement of [3H]MRE3008-F20 binding at human Adenosine A3 receptor expressed in HEK cells; range 0.76-0.98; assay type: cell-based, HEK293
Adenosine receptor A1 [24] = target: T2, Adenosine receptor A1; experiment: Displacement of [3H]DPCPX from human Adenosine A1 receptor expressed in CHO cells; range 245-319; assay type: cell-based
Adenosine receptor A2a [25] = target: T1, Adenosine receptor A2a; experiment: Displacement of [3H]SCH-58261 from human Adenosine A2A receptor expressed in HEK293 cells; range 83-120; assay type: cell-based

SMILES: CCn1cc2c(nc(NC(=O)Nc3ccc(C(F)(F)F)cc3)n3nc(-c4ccco4)nc23)n1
Ki (Adenosine receptor A2a [1]): 53 nM
Ki (Adenosine receptor A1 [2]): 450 nM
Ki (Adenosine receptor A2b [3]): 235 nM
Ratio [4]: 242
Ratio [5]: 464
Ki (Adenosine receptor A3 [6]): 0.97 nM

SMILES: CCCn1cc2c(nc(NC(=O)Nc3ccc(C(F)(F)F)cc3)n3nc(-c4ccco4)nc23)n1
Ki (Adenosine receptor A2b [7]): 136 nM
Ki (Adenosine receptor A1 [8]): 400 nM
Ratio [4]: 267
Ratio [5]: 784
Ki (Adenosine receptor A2a [9]): 34 nM
Ki (Adenosine receptor A3 [10]): 0.51 nM

SMILES: CCCn1cc2c(nc(NC(=O)Nc3ccc(S(=O)(=O)O)cc3)n3nc(-c4ccco4)nc23)n1
Ki (Adenosine receptor A1 [11]): > 10000 nM
Ki (Adenosine receptor A2b [12]): > 10000 nM
Ki (Adenosine receptor A3 [13]): 30 nM
Ratio [4]: > 333
Ki (Adenosine receptor A2a [14]): 305 nM
Ratio [5]: > 333

Further lines, results first:

Ki (Adenosine receptor A2b [15]): 125 nM
Ki (Adenosine receptor A2a [16]): 91 nM
Ratio [4]: 219
Ki (Adenosine receptor A3 [17]): 0.57 nM
Ki (Adenosine receptor A1 [18]): 200 nM
Ratio [5]: 351
SMILES: CCCCn1cc2c(nc(NC(=O)Nc3ccccc3OC)n3nc(-c4ccco4)nc23)n1

Ki (Adenosine receptor A2a [19]): 62 nM
Ki (Adenosine receptor A3 [20]): 0.15 nM
Ratio [4]: 1610
Ki (Adenosine receptor A2b [21]): 241 nM
Ratio [5]: 1170
SMILES: CCCn1cc2c(nc(NC(=O)Nc3ccccc3)n3nc(-c4ccco4)nc23)n1

Ki (Adenosine receptor A2b [22]): 78 nM
Ratio [4]: 91
Ki (Adenosine receptor A3 [23]): 0.86 nM
Ratio [5]: 326
Ki (Adenosine receptor A1 [24]): 280 nM
Ki (Adenosine receptor A2a [25]): 100 nM
SMILES: CCCCn1cc2c(nc(NC(=O)Nc3ccccc3Cl)n3nc(-c4ccco4)nc23)n1
